According to ChEMBL document CHEMBL3603769, “1,5-Disubstituted benzimidazoles that direct cardiomyocyte differentiation from mouse embryonic stem cells” (2015):

Experiments:
Format in all cases: functional, Embryonic stem cell
[1] = Induction of cardiomyogenesis in mouse ESC transfected with alpha-MHC at 0.78 to 12.5 uM treated on day 2 to 4 followed by cell reseeding in normal growth media on day 6, 8 measured on day 10 by GFP reporter gene assay relative to vehicle-treated control
In short: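 mESCs stably carrying αMHC-promoter eGFP, expanded feeder-free with LIF on poly-D-lysine (5 passages), then seeded about 1000 cells/well on gelatin in growth media without LIF. From day 2, compound added in equal volume of media at 2× final (0.78–12.5 μM; 50 mM DMSO stocks). Cultures kept at 37 °C, 5% CO2, fixed in paraformaldehyde on day 9 or 10 and DAPI-stained. αMHC-eGFP fluorescence imaged automatically and expressed as fold-change over DMSO-treated cells.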

[2] = Induction of cardiomyogenesis in mouse ESC transfected with alphaMHC-eGFP at 3 uM treated on day 2 to 4 followed by cell reseeding in normal growth media on day 6 and 8 measured on day 12 by alpha-Actinin Alexa568-based immunohistochemical analysis relative to vehicle-treated control
In short: (§1)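 αMHC-eGFP mESCs dosed at 3 or 6 μM on days 2 and 4, then fixed at day 10 or 12 in 4% paraformaldehyde for 40 min at room temperature. Cells were permeabilized and blocked 30 min in PBS with 10% horse serum and 0.2% Triton X-100. Staining used mouse anti-α-actinin (1:200, 60 min) then donkey anti-mouse Alexa568 (1:400, with DAPI, 60 min). Integrated Alexa568 intensity was reported relative to DMSO vehicle.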

[3] = Induction of cardiomyogenesis in mouse ESC transfected with alpha-MHC at 3 uM treated on day 2 to 4 followed by cell reseeding in normal growth media on day 6, 8 measured on day 12 by GFP reporter gene assay relative to vehicle-treated control
In short: (§2)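 αMHC-eGFP mESCs seeded in growth media without LIF, dosed at 3 or 6 μM on days 2 and 4, and fed growth media on days 6 and 8. Cultures were then fixed in 4% paraformaldehyde. Integrated intensity of αMHC-eGFP fluorescence was measured by automated imaging as fold increase over DMSO vehicle. nsRED autofluorescence was subtracted.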

[4] = Induction of cardiomyogenesis in mouse ESC transfected with alphaMHC-eGFP at 6 uM treated on day 2 to 4 followed by cell reseeding in normal growth media on day 6 and 8 measured on day 12 by alpha-Actinin Alexa568-based immunohistochemical analysis relative to vehicle-treated control; in short: as §1
[5] = Induction of cardiomyogenesis in mouse ESC transfected with alpha-MHC at 6 uM treated on day 2 to 4 followed by cell reseeding in normal growth media on day 6, 8 measured on day 12 by GFP reporter gene assay relative to vehicle-treated control; in short: as §2

Row | SMILES | fold change (FC) [1] | also measured
1 | COc1cccc(-n2cnc3cc(NCCc4ccccc4)ccc32)c1 | 1.4 | –
2 | Cc1nnc(Nc2ccc3c(c2)ncn3-c2ccccc2O)c2ccccc12 | 2.1 | –
3 | c1ccc(-n2cnc3cc(NCc4cccs4)ccc32)cc1 | 0.75 | –
4 | FC(F)(F)c1ccc(CNc2ccc3c(c2)ncn3-c2ccccc2)cn1 | 2.9 | –
5 | COc1ccccc1-n1cnc2cc(Nc3nnc(C)c4ccccc34)ccc21 | 4.3 | –
6 | Clc1ncccc1CNc1ccc2c(c1)ncn2-c1ccccc1 | 1.4 | –
7 | Brc1ccc(CNc2ccc3c(c2)ncn3-c2ccccc2)s1 | 3.1 | –
8 | Cn1cccc1CNc1ccc2c(c1)ncn2-c1ccccc1 | 1.6 | –
9 | Cc1nnc(Nc2ccc3c(c2)ncn3-c2ccccn2)c2ccccc12 | 2.2 | –
10 | Nc1ccc2c(c1)ncn2-c1ccccc1 | 3 | –
11 | Cc1nnc(Nc2ccc3c(c2)ncn3-c2cccc(C(F)(F)F)c2)c2ccccc12 | 0.5 | –
12 | COc1ccccc1-n1cnc2cc(Nc3ncccn3)ccc21 | 1.1 | –
13 | COc1ccccc1-n1cnc2cc(Nc3nnc(C)c4ccccc34)cnc21 | 2.5 | –
14 | COc1cccc(Nc2ccc3c(c2)ncn3-c2ccccc2OC)c1 | 3.8 | –
15 | COc1cccc(-n2cnc3cc(Nc4nncc5ccccc45)ccc32)c1 | 13.7 | –
16 | Cc1nnc(Nc2ccc3c(c2)ncn3-c2ccc(C(F)(F)F)cc2)c2ccccc12 | 1.6 | –
17 | COc1ccccc1-n1cnc2cc(Nc3ccccc3)ccc21 | 0.7 | –
18 | COc1cccc(-n2cnc3cc(NC(=O)c4ccccn4)ccc32)c1 | 1.7 | –
19 | Cc1nnc(Nc2ccc3c(c2)nc(N(C)C)n3-c2ccccc2)c2ccccc12 | 3.7 | –
20 | COc1cccc(-n2cnc3cc(Nc4nnc(OC)c5ccccc45)ccc32)c1 | 7.1 | –
21 | Cc1nnc(Nc2ccc3c(c2)ncn3-c2ccccc2C(C)C)c2ccccc12 | 4.4 | –
22 | COc1cccc(-n2cnc3cc(Nc4nnc(-c5ccccc5)c5ccccc45)ccc32)c1 | 1 | –
23 | Cc1nnc(Nc2ccc3c(c2)ncn3-c2ccccc2)c2ccccc12 | 9.6 | fold change (FC) [2]: 10; fold change (FC) [3]: 10; fold change (FC) [4]: 20; fold change (FC) [5]: 20

Row | SMILES | fold change (FC) [1] | also measured
24 | CC(=O)Nc1ccc2c(c1)ncn2-c1ccccc1 | 1.2 | –
25 | Cc1nnc(Nc2ccc3c(c2)ncn3C)c2ccccc12 | 1.6 | –
26 | COc1ccc(-n2cnc3cc(Nc4nnc(C)c5ccccc45)ccc32)cc1 | 10 | –
27 | COc1cccc(-n2cnc3cc(Nc4nnc(Cc5ccccc5)c5ccccc45)ccc32)c1 | 2 | –
28 | Cc1nnc(Nc2ccc3c(c2)nc(N)n3-c2ccccc2)c2ccccc12 | 2.1 | –
29 | Cc1nnc(Nc2ccc3c(c2)ncn3C2CCOCC2)c2ccccc12 | 1.6 | –
30 | Cc1cccc(-n2cnc3cc(Nc4ccc(C)nn4)ccc32)c1 | 7.9 | –
31 | Cc1nnc(Nc2ccc3c(c2)ncn3C2CCCCC2)c2ccccc12 | 3.3 | –
32 | COc1cccc(-n2cnc3cc(Nc4nnc(Cl)c5ccccc45)ccc32)c1 | 6.7 | –
33 | COc1ccccc1-n1cnc2cc(Nc3ccccn3)ccc21 | 1.5 | –
34 | Cc1nnc(Nc2ccc3c(c2)ncn3C2CC2)c2ccccc12 | 0.9 | –
35 | Cc1nnc(Nc2ccc3c(ccn3-c3ccccc3)c2)c2ccccc12 | 2 | –
36 | CCCc1ccc(-n2cnc3cc(Nc4nnc(C)c5ccccc45)ccc32)cc1 | 0.7 | –
37 | c1ccc(CN2CCC(CNc3ccc4c(c3)ncn4-c3ccccc3)CC2)cc1 | 4.3 | –
38 | c1ccc(-n2cnc3cc(Nc4cccnc4)ccc32)cc1 | 7.8 | –
39 | c1ccc(-n2cnc3cc(Nc4cnccn4)ccc32)cc1 | 2.4 | –
40 | COc1cccc(-n2cnc3cc(NCc4ccccc4OC)ccc32)c1 | 1.7 | –
41 | Cc1nnc(Nc2ccc3c(c2)ncn3C2CCN(C)CC2)c2ccccc12 | 4.4 | –
42 | COc1cccc(-n2cnc3cc(Nc4nnc(C)c5ccccc45)ccc32)c1 | 18.6 | –
43 | c1ccc(-n2cnc3cc(NCc4ccco4)ccc32)cc1 | 2.2 | –
44 | Cc1nnc(Nc2ccc3c(c2)nnn3-c2ccccc2)c2ccccc12 | 3.1 | –
45 | COc1ccccc1-n1cnc2cc(Nc3ccc4ccccc4c3)ccc21 | 3.1 | –
46 | c1ccc(-c2ccc(CNc3ccc4c(c3)ncn4-c3ccccc3)cn2)cc1 | 3 | –
